Measurements published in ChEMBL document CHEMBL3351505, “Ultrasound-assisted synthesis of novel 1,2,3-triazoles coupled diaryl sulfone moieties by the CuAAC reaction, and biological evaluation of them as antioxidant and antimicrobial agents” (Eur J Med Chem, 2014).
≈ marks a conversion by molar mass, not a printed value. Calls of active or inactive are those of the source. The calls are words filed in the database; no cut-off is given here.

What was measured:
Staphylococcus aureus [1] = experiment: Antibacterial activity against Staphylococcus aureus ATCC 29213 using 100 uL of test compound after 24 hrs by agar well diffusion method; format: functional
In short: (§1)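 Agar well diffusion. Nutrient agar was spread with bacterial suspension at 1×10⁸ CFU/mL, and 10 mm wells were cut. Wells were loaded with compound solution made at 200 mg per 1 mL DMSO. Plates were incubated 24 h at 37 °C and inhibition zones were measured. DMSO served as the negative control.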

Bacillus subtilis [2] = experiment: Antibacterial activity against Bacillus subtilis ATCC 6633 using 100 uL of test compound after 24 hrs by agar well diffusion method; format: functional; in short: as §1
Priestia megaterium [3] = experiment: Antibacterial activity against Bacillus megaterium ATCC 9885 using 100 uL of test compound after 24 hrs by agar well diffusion method; format: functional; in short: as §1
Micrococcus luteus [4] = experiment: Antibacterial activity against Sarcina lutea using 100 uL of test compound after 24 hrs by agar well diffusion method; format: functional; in short: as §1
Klebsiella pneumoniae [5] = experiment: Antibacterial activity against Klebsiella pneumoniae ATCC 13883 using 100 uL of test compound after 24 hrs by agar well diffusion method; format: functional; in short: as §1
Pseudomonas aeruginosa [6] = experiment: Antibacterial activity against Pseudomonas aeruginosa ATCC 27953 using 100 uL of test compound after 24 hrs by agar well diffusion method; format: functional; in short: as §1
Escherichia coli [7] = experiment: Antibacterial activity against Escherichia coli ATCC 25922 using 100 uL of test compound after 24 hrs by agar well diffusion method; format: functional; in short: as §1
Candida albicans [8] = experiment: Antifungal activity against Candida albicans NRRL Y-477 using 100 uL of test compound after 48 hrs by agar well diffusion method; format: functional
In short: as §1, with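 “Sabouraud dextrose” for “Nutrient”, “yeast or fungal” for “bacterial”, “1×10⁶” for “1×10⁸”, “48” for “24”, “28” for “37”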

Saccharomyces cerevisiae [9] = experiment: Antifungal activity against Saccharomyces cerevisiae using 100 uL of test compound after 48 hrs by agar well diffusion method; format: functional
In short: as §1, with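 “Sabouraud dextrose” for “Nutrient”, “yeast or fungal” for “bacterial”, “1×10⁶” for “1×10⁸”, “48” for “24”, “28” for “37”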

Aspergillus niger [10] = experiment: Antifungal activity against Aspergillus niger using 100 uL of test compound after 48 hrs by agar well diffusion method; format: functional
In short: as §1, with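 “Sabouraud dextrose” for “Nutrient”, “yeast or fungal” for “bacterial”, “1×10⁶” for “1×10⁸”, “48” for “24”, “28” for “37”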

Staphylococcus aureus [11] = experiment: Antibacterial activity against Staphylococcus aureus ATCC 29213 after 24 hrs by two fold serial dilution method; format: functional
Bacillus subtilis [12] = experiment: Antibacterial activity against Bacillus subtilis ATCC 6633 after 24 hrs by two fold serial dilution method; format: functional
Priestia megaterium [13] = experiment: Antibacterial activity against Bacillus megaterium ATCC 9885 after 24 hrs by two fold serial dilution method; format: functional
Micrococcus luteus [14] = experiment: Antibacterial activity against Sarcina lutea after 24 hrs by two fold serial dilution method; format: functional
Klebsiella pneumoniae [15] = experiment: Antibacterial activity against Klebsiella pneumoniae ATCC 13883 after 24 hrs by two fold serial dilution method; format: functional
Pseudomonas aeruginosa [16] = experiment: Antibacterial activity against Pseudomonas aeruginosa ATCC 27953 after 24 hrs by two fold serial dilution method; format: functional
Escherichia coli [17] = experiment: Antibacterial activity against Escherichia coli ATCC 25922 after 24 hrs by two fold serial dilution method; format: functional
Candida albicans [18] = experiment: Antifungal activity against Candida albicans NRRL Y-477 after 48 hrs by two fold serial dilution method; format: functional
In short: (§2)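 Two-fold serial broth dilution in a suitable broth, run only on compounds giving inhibition zones of at least 16 mm. Final concentrations were […]. Each 5 mL received 0.1 mL inoculum and was incubated 48 h at 28 °C. MIC was the lowest concentration without growth.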

Saccharomyces cerevisiae [19] = experiment: Antifungal activity against Saccharomyces cerevisiae after 48 hrs by two fold serial dilution method; format: functional; in short: as §2
Aspergillus niger [20] = experiment: Antifungal activity against Aspergillus niger after 48 hrs by two fold serial dilution method; format: functional; in short: as §2
[21] = Antioxidant activity assessed as DPPH free radical scavenging activity by spectrophotometric assay; format: physicochemical
In short: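 Sample solutions at several concentrations were added to 0.004% DPPH in methanol and incubated 60 min in the dark. Absorbance was read at 517 nm against a blank. Inhibition % = (A_blank − A_sample)/A_blank × 100, where the control contained all reagents except the test compound.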

SMILES	MIC (Staphylococcus aureus [11]; ATCC 29213, 24 h) [µg/mL]	MIC (Micrococcus luteus [14])	MIC (Klebsiella pneumoniae [15]; ATCC 13883, 24 h) [µg/mL]	MIC (Pseudomonas aeruginosa [16])	MIC (Escherichia coli [17]; ATCC 25922, 24 h) [µg/mL]	MIC (Candida albicans [18]; NRRL Y-477, 48 h) [µg/mL]	MIC (Saccharomyces cerevisiae [19])	MIC (Aspergillus niger [20]) [µg/mL]	IC50 [21] [µg/mL]	MIC (Priestia megaterium [13]; ATCC 9885, 24 h) [µg/mL]	diameter of the inhibition zone (DIZ) (Staphylococcus aureus [1])	diameter of the inhibition zone (DIZ) (Bacillus subtilis [2])	diameter of the inhibition zone (DIZ) (Priestia megaterium [3]) [mm]	diameter of the inhibition zone (DIZ) (Micrococcus luteus [4]) [mm]	diameter of the inhibition zone (DIZ) (Klebsiella pneumoniae [5]) [mm]	diameter of the inhibition zone (DIZ) (Pseudomonas aeruginosa [6]) [mm]	diameter of the inhibition zone (DIZ) (Escherichia coli [7]) [mm]	diameter of the inhibition zone (DIZ) (Candida albicans [8]) [mm]	diameter of the inhibition zone (DIZ) (Saccharomyces cerevisiae [9]) [mm]	diameter of the inhibition zone (DIZ) (Aspergillus niger [10]) [mm]	further results
CC(O)(Cc1cn(Cc2ccccc2)nn1)c1ccc(S(=O)(=O)c2ccccc2)cc1 (stereo not drawn)	200 (≈ 461 µM)	200 µg/mL (≈ 461 µM)	100 (≈ 231 µM)	200 µg/mL (≈ 461 µM)	200 (≈ 461 µM)	200 (≈ 461 µM)	200 µg/mL (≈ 461 µM)	25 (≈ 57.7 µM)	600 (≈ 1380 µM)	200 (≈ 461 µM)	22 mm	16 mm	17	23	24	23	22	19	16	32	MIC (Bacillus subtilis [12]; ATCC 6633, 24 h): 200 µg/mL (≈ 461 µM)
CC(O)(Cc1cn(CC(=O)c2ccc(S(=O)(=O)c3ccccc3)cc2)nn1)c1ccc(S(=O)(=O)c2ccccc2)cc1 (stereo not drawn)		inactive	200 (≈ 332 µM)	inactive	200 (≈ 332 µM)		200 µg/mL (≈ 332 µM)	50 (≈ 83.1 µM)	20 (≈ 33.2 µM)	200 (≈ 332 µM)	inactive	inactive	17	14	18	15	19	15	17	32	MIC (Staphylococcus aureus [11]): inactive; MIC (Bacillus subtilis [12]): inactive; MIC (Candida albicans [18]): inactive
CC(Cc1cn(Cc2ccccc2)nn1)(OCc1cn(Cc2ccccc2)nn1)c1ccc(S(=O)(=O)c2ccccc2)cc1 (stereo not drawn)		200 µg/mL (≈ 331 µM)		200 µg/mL (≈ 331 µM)	200 (≈ 331 µM)	200 (≈ 331 µM)	inactive	25 (≈ 41.3 µM)	600 (≈ 992 µM)	200 (≈ 331 µM)	14 mm	14 mm	17	17	15	19	18	16	14	34	MIC (Staphylococcus aureus [11]): inactive; MIC (Bacillus subtilis [12]): inactive; MIC (Klebsiella pneumoniae [15]): inactive
O=C(Cn1cc(COC(Cc2cn(CC(=O)c3ccc(F)cc3)nn2)c2ccc(S(=O)(=O)c3ccccc3)cc2)nn1)c1ccc(F)cc1 (stereo not drawn)	100 (≈ 146 µM)	200 µg/mL (≈ 293 µM)	200 (≈ 293 µM)	inactive		200 (≈ 293 µM)	200 µg/mL (≈ 293 µM)	50 (≈ 73.2 µM)	275 (≈ 403 µM)	200 (≈ 293 µM)	26 mm	19 mm	17	20	16	15	14	22	19	32	MIC (Bacillus subtilis [12]; ATCC 6633, 24 h): 200 µg/mL (≈ 293 µM); MIC (Escherichia coli [17]): inactive

More lines, in order of falling MIC (Aspergillus niger [20]), values ahead:

MIC (Staphylococcus aureus [11]; ATCC 29213, 24 h) [µg/mL]	MIC (Micrococcus luteus [14])	MIC (Klebsiella pneumoniae [15]; ATCC 13883, 24 h) [µg/mL]	MIC (Pseudomonas aeruginosa [16])	MIC (Escherichia coli [17]; ATCC 25922, 24 h) [µg/mL]	MIC (Candida albicans [18]; NRRL Y-477, 48 h) [µg/mL]	MIC (Saccharomyces cerevisiae [19])	MIC (Aspergillus niger [20]) [µg/mL]	IC50 [21] [µg/mL]	MIC (Priestia megaterium [13]; ATCC 9885, 24 h) [µg/mL]	SMILES	diameter of the inhibition zone (DIZ) (Staphylococcus aureus [1])	diameter of the inhibition zone (DIZ) (Bacillus subtilis [2])	diameter of the inhibition zone (DIZ) (Priestia megaterium [3]) [mm]	diameter of the inhibition zone (DIZ) (Micrococcus luteus [4]) [mm]	diameter of the inhibition zone (DIZ) (Klebsiella pneumoniae [5]) [mm]	diameter of the inhibition zone (DIZ) (Pseudomonas aeruginosa [6]) [mm]	diameter of the inhibition zone (DIZ) (Escherichia coli [7]) [mm]	diameter of the inhibition zone (DIZ) (Candida albicans [8]) [mm]	diameter of the inhibition zone (DIZ) (Saccharomyces cerevisiae [9]) [mm]	diameter of the inhibition zone (DIZ) (Aspergillus niger [10]) [mm]	further results
200 (≈ 477 µM)	200 µg/mL (≈ 477 µM)	200 (≈ 477 µM)	200 µg/mL (≈ 477 µM)	200 (≈ 477 µM)	200 (≈ 477 µM)	200 µg/mL (≈ 477 µM)	50 (≈ 119 µM)	200 (≈ 477 µM)		O=S(=O)(c1ccccc1)c1ccc(C(O)Cc2cn(Cc3ccccc3)nn2)cc1 (stereo not drawn)	19 mm	17 mm	14	20	23	20	19	19	17	30	MIC (Bacillus subtilis [12]; ATCC 6633, 24 h): 200 µg/mL (≈ 477 µM); MIC (Priestia megaterium [13]): inactive
200 (≈ 380 µM)	200 µg/mL (≈ 380 µM)	100 (≈ 190 µM)	100 µg/mL (≈ 190 µM)	200 (≈ 380 µM)	200 (≈ 380 µM)	200 µg/mL (≈ 380 µM)	50 (≈ 95 µM)	500 (≈ 950 µM)	200 (≈ 380 µM)	O=C(Cn1cc(CC(O)c2ccc(S(=O)(=O)c3ccccc3)cc2)nn1)c1ccc(Br)cc1 (stereo not drawn)	22 mm	14 mm	19	20	24	25	22	20	17	30	MIC (Bacillus subtilis [12]): inactive
200 (≈ 340 µM)	100 µg/mL (≈ 170 µM)	200 (≈ 340 µM)	200 µg/mL (≈ 340 µM)			200 µg/mL (≈ 340 µM)	50 (≈ 85.1 µM)	74 (≈ 126 µM)		O=C(Cn1cc(CC(O)c2ccc(S(=O)(=O)c3ccccc3)cc2)nn1)c1ccc(S(=O)(=O)c2ccccc2)cc1 (stereo not drawn)	17 mm	20 mm	15	22	19	17	17	15	16	28	MIC (Bacillus subtilis [12]; ATCC 6633, 24 h): 200 µg/mL (≈ 340 µM); MIC (Priestia megaterium [13]): inactive; MIC (Escherichia coli [17]): inactive; MIC (Candida albicans [18]): inactive
	100 µg/mL (≈ 106 µM)	200 (≈ 213 µM)	200 µg/mL (≈ 213 µM)	200 (≈ 213 µM)		inactive	25 (≈ 26.6 µM)	600 (≈ 638 µM)	200 (≈ 213 µM)	CC(Cc1cn(CC(=O)c2ccc(S(=O)(=O)c3ccccc3)cc2)nn1)(OCc1cn(CC(=O)c2ccc(S(=O)(=O)c3ccccc3)cc2)nn1)c1ccc(S(=O)(=O)c2ccccc2)cc1 (stereo not drawn)	14 mm	14 mm	22	25	19	19	17	15	14	34	MIC (Staphylococcus aureus [11]): inactive; MIC (Bacillus subtilis [12]): inactive; MIC (Candida albicans [18]): inactive
